Values after ≈ are worked out from the molar mass of the structure shown.
Legend:
Plasmodium falciparum [1] = assay: (§1) Antiplasmodial activity against Plasmodium falciparum 3D7A erythrocytic stage assessed as reduction in [3H]hypoxanthine incorporation preincubated for 24 hrs followed by [3H]hypoxanthine addition and measured after 24 hrs by microbeta scintillation counting method; assay type: functional, organism-based
Method in brief: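 Nine threefold serial dilutions from 5 μM top concentration. Incubated 24 h at 37 °C under 5% CO2/5% O2/90% N2, then 0.2 μCi [3H]-hypoxanthine per well for another 24 h. Cells harvested on glass fibre filters and counted. Data normalized to compound-free parasitized RBCs; IC50 fitted.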

[2] = Binding affinity to zinc finger (CCCH type) protein in Plasmodium falciparum 3D7 blood stage extract incubated for 1 hr in presence of ATP-competitive kinase inhibitor by kinobeads based pull down assay; conditions: read-out: Kd(app)
[3] = Binding affinity to SRPK2 in Plasmodium falciparum 3D7 blood stage extract incubated for 1 hr in presence of ATP-competitive kinase inhibitor by kinobeads based pull down assay; conditions: read-out: Kd(app)
Method in brief: (§2)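 The free compound competed over six concentrations from 0.08 to 20 μM. Proteins were digested by a modified SP3 protocol, labelled with TMT 10-plex and quantified by LC-MS/MS. Apparent Kd was derived from IC50 corrected for bead depletion. Two independent experiments were run.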

[4] = Binding affinity to GSK3 in Plasmodium falciparum 3D7 blood stage extract incubated for 1 hr in presence of ATP-competitive kinase inhibitor by kinobeads based pull down assay; conditions: read-out: Kd(app); method in brief: as §2
[5] = biological target: cGMP-inhibited 3',5'-cyclic phosphodiesterase 3A (Homo sapiens, UniProt Q14432); assay: Inhibition of PDE3A (unknown origin)
Chain of cGMP-inhibited 3',5'-cyclic phosphodiesterase 3A (Q14432 whole entry): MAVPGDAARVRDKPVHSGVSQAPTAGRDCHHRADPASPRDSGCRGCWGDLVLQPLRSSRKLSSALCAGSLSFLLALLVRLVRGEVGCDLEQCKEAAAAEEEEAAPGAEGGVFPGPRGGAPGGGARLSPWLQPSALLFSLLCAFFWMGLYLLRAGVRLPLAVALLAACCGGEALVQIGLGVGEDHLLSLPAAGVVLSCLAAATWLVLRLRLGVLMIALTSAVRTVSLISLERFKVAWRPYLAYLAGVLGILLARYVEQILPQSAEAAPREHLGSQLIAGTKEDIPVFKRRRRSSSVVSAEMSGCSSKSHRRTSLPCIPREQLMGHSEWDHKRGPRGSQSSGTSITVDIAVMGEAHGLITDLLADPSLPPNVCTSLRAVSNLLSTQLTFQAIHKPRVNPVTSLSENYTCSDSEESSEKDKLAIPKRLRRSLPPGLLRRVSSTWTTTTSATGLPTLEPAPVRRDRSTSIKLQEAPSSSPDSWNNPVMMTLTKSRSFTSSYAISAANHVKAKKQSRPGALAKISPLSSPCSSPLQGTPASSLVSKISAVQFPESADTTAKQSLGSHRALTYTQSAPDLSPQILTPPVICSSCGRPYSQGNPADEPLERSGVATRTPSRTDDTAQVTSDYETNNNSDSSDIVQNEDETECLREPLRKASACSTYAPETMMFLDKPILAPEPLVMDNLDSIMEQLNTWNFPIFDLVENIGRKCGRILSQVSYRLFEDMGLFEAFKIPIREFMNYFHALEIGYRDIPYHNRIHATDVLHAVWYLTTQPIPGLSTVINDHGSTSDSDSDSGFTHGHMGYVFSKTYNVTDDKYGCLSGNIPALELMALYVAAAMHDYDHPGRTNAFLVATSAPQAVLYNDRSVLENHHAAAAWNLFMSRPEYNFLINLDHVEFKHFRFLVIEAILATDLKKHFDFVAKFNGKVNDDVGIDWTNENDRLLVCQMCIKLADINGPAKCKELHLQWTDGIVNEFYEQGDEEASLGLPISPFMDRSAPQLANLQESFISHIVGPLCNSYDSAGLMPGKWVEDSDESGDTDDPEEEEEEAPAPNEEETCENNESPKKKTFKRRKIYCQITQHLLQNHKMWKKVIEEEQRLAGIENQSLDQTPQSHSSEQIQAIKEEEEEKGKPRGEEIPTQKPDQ

[6] = biological target: T1, Calcium-dependent protein kinase 4 (Plasmodium falciparum (isolate 3D7), UniProt Q8IBS5); assay: Binding affinity to CDPK4 in Plasmodium falciparum 3D7 blood stage extract incubated for 1 hr by kinobeads based pull down assay; conditions: read-out: Kd(app)
T1 sequence (Q8IBS5 whole entry): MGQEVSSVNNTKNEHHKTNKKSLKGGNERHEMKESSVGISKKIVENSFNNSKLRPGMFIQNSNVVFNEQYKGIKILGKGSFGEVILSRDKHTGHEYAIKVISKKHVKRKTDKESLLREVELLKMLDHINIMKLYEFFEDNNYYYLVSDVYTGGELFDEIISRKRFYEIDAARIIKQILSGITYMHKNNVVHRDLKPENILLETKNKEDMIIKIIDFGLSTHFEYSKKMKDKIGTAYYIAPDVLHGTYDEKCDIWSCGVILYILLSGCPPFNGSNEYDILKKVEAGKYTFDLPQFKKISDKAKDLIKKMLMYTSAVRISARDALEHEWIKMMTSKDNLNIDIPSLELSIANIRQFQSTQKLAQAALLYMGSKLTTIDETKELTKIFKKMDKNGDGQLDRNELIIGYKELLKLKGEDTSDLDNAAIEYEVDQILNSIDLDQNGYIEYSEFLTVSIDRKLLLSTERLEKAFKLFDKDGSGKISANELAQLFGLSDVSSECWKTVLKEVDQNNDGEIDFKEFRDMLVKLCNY
Method in brief: (§3)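 Chemoproteomic competition used kinobeads or Sepharose beads derivatized with ligand at 1 mM. Free compound was tested at six concentrations between 0.08 and 20 μM, in two independent experiments. Proteins were SP3-digested, TMT 10-plex labelled and measured by LC-MS/MS. IC50s came from competition curves, and apparent Kd was corrected for protein depletion by the beads.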

[7] = Binding affinity to zinc finger (CCCH type) protein in Plasmodium falciparum 3D7 blood stage extract incubated for 1 hr by kinobeads based pull down assay; conditions: read-out: Kd(app)
[8] = biological target: T1, Calcium-dependent protein kinase 4; assay: Binding affinity to CDPK4 in Plasmodium falciparum 3D7 blood stage extract incubated for 1 hr in presence of ATP-competitive kinase inhibitor by kinobeads based pull down assay; conditions: read-out: Kd(app); method in brief: as §3
Plasmodium falciparum [9] = assay: Antiplasmodial activity against […] of Plasmodium falciparum NF54 assessed as reduction in female gametocytes activation preincubated for 48 hrs followed by gametocytes activation and measured after 24 hrs by fluorescence based automated inverted microscopic analysis; assay type: functional, organism-based
Method in brief: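 NF54 gametocytes were activated by lowered temperature plus ookinete medium with xanthurenic acid and anti-Pfs25-Cy3 antibody (1/2000 final dilution). Cultures were then kept at 26 °C for 24 h in the dark. Activated females were counted by Cy3 anti-Pfs25 fluorescence, with events gated on size, roundness and fluorescence intensity.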

[10] = biological target: Voltage-dependent L-type calcium channel subunit alpha-1C (Homo sapiens, UniProt Q13936); assay: Inhibition of human L-type CaV1.2
Chain of Voltage-dependent L-type calcium channel subunit alpha-1C (Q13936 whole entry): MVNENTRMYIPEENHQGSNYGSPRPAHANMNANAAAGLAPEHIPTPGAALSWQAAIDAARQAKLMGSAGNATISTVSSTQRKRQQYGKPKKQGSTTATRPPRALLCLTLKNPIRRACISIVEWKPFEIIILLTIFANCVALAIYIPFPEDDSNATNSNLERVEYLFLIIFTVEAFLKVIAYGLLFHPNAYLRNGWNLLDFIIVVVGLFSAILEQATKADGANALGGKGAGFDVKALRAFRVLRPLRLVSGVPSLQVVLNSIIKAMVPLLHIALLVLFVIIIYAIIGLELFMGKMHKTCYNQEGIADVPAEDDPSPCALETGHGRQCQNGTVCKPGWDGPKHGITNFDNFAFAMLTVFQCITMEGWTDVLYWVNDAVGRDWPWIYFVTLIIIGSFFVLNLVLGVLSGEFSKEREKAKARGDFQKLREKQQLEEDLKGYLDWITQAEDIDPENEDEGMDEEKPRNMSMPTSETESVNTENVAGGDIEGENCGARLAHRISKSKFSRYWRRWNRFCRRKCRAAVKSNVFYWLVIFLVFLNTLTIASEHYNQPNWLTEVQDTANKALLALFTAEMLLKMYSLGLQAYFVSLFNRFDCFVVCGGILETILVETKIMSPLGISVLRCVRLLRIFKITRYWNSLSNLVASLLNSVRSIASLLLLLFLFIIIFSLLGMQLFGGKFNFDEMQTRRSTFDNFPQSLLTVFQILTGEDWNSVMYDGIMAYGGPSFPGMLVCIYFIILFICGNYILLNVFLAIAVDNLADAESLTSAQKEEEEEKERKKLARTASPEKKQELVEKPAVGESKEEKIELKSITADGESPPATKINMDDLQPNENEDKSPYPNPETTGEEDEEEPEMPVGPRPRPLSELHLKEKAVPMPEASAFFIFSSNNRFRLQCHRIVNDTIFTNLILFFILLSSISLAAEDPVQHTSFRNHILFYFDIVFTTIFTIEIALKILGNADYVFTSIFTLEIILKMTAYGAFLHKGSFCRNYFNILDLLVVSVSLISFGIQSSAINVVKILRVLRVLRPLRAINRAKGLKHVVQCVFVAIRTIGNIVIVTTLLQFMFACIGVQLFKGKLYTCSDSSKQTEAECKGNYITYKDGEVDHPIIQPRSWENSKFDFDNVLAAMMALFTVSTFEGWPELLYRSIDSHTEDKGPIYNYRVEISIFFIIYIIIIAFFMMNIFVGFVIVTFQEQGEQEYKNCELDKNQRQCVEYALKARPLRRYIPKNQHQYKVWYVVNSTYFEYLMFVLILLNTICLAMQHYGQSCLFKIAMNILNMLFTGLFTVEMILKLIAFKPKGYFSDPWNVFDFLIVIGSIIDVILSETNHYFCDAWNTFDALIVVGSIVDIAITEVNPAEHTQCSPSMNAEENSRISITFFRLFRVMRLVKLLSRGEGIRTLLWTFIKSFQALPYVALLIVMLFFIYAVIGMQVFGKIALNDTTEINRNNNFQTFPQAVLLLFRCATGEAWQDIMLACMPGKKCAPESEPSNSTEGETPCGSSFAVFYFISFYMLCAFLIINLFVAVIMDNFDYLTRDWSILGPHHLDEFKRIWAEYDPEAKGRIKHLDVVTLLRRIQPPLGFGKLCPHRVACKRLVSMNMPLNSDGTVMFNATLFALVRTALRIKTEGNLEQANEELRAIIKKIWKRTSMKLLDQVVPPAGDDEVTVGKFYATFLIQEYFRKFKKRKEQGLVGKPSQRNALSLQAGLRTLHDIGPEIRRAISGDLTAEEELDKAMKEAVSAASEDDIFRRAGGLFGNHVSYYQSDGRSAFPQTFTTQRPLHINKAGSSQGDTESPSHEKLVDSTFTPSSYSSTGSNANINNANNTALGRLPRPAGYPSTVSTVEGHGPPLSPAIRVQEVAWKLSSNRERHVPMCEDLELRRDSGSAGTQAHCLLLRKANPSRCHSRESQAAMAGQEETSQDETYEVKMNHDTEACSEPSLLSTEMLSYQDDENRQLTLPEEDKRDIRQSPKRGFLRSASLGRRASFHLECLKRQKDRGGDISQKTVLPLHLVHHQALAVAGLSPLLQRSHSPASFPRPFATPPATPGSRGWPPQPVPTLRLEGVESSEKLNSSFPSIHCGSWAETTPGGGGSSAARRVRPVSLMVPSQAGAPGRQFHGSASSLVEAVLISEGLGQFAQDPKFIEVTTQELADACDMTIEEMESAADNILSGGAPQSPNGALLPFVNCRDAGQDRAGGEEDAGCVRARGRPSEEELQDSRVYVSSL

[11] = Aqueous solubility of compound; conditions: buffer
[12] = biological target: Calcium-dependent protein kinase 1 (Plasmodium falciparum, UniProt P62344); assay: Binding affinity to CDPK1 in Plasmodium falciparum 3D7 blood stage extract incubated for 1 hr in presence of ATP-competitive kinase inhibitor by kinobeads based pull down assay; conditions: read-out: Kd(app); method in brief: as §3
Chain of Calcium-dependent protein kinase 1 (P62344 whole entry): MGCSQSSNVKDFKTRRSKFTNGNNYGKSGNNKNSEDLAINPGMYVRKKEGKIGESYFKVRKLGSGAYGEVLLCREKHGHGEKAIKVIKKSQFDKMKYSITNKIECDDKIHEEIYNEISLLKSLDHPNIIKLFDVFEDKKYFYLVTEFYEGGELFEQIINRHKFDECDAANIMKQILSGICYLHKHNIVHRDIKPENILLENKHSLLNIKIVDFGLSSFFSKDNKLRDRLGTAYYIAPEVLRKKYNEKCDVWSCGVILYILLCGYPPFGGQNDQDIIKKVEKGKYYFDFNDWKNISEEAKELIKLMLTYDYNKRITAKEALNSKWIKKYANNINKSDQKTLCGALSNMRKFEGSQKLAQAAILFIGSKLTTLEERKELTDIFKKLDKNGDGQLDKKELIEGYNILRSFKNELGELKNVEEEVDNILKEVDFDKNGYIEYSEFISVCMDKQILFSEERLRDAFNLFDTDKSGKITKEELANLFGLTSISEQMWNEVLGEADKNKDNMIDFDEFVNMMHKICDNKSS

Plasmodium falciparum [13] = assay: as §1, with “3D7A harboring with PKG T618Q mutant asexual” for “3D7A”, “for 48” for “for 24”; assay type: functional, organism-based
[14] = biological target: Beta-2 adrenergic receptor (Homo sapiens, UniProt P07550); assay: Antagonist activity at human beta2 adrenoceptor
Chain of Beta-2 adrenergic receptor (P07550 whole entry): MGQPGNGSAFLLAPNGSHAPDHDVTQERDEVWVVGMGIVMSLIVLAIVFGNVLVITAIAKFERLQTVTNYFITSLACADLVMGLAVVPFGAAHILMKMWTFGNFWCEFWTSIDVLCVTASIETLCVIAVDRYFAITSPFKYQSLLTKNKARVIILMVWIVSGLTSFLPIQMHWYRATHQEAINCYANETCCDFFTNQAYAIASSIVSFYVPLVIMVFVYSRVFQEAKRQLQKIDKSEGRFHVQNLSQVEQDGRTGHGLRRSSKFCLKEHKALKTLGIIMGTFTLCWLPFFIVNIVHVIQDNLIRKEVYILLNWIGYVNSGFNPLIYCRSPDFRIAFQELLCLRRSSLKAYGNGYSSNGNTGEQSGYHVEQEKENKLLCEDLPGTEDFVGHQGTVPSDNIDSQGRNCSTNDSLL

[15] = biological target: T2, Amine oxidase [flavin-containing] A (Homo sapiens, UniProt P21397); assay: Inhibition of human MAO-A
T2 sequence (P21397 whole entry): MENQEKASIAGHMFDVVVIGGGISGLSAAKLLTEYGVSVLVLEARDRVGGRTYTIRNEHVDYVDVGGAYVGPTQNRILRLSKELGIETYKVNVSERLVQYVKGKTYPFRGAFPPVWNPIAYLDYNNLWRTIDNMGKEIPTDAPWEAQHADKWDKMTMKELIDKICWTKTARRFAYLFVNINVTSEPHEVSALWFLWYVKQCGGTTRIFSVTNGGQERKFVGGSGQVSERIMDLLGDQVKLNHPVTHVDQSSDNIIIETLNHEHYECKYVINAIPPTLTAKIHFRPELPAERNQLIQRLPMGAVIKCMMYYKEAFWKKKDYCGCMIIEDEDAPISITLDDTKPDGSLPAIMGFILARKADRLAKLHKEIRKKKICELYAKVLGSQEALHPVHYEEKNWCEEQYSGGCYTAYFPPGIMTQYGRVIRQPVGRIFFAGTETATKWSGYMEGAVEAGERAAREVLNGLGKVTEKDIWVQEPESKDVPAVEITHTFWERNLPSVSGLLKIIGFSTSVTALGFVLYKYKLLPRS

Plasmodium falciparum [16] = assay: Antiplasmodial activity against Plasmodium falciparum 3D7A asexual erythrocytic stage assessed as reduction in [3H]hypoxanthine incorporation preincubated for 72 hrs followed by [3H]hypoxanthine addition and measured after 24 hrs by microbeta scintillation counting method; assay type: functional, organism-based

Structure (SMILES): Cc1cc(Nc2nccc(-c3sc(C4CCNCC4)nc3-c3ccc(F)cc3)n2)ccn1
- EC50 (Plasmodium falciparum [1]): 160 nM
- Kd [2]: 3900 nM
- Kd [3]: 190 nM
- Kd [4]: 90 nM
- IC50 [5]: > 100000 nM
- Kd [6]: 50 nM
- Kd [7]: 3900 nM
- Kd [8]: 50 nM
- EC50 (Plasmodium falciparum [9]): 400 nM
- IC50 [10]: > 30000 nM
- solubility [11]: 410 µM (≈ 183 µg/mL)
- Kd [12]: 50 nM
- EC50 (Plasmodium falciparum [13]): 150 nM
- IC50 [14]: > 100000 nM
- IC50 [15]: > 100000 nM
- EC50 (Plasmodium falciparum [16]): 90 nM
